# Source: PubChem
# A selection: hits, their analogues and other compounds. The true share with any hit is near 3%.
# Glyco luc inh: N-linked glycosylation inhibition; D54 ERlucT glycosylation luciferase reporter, 24 h; percent of 100 nM tunicamycin response; reporter increase, % at 12.5 µM; 360,000 compounds, 0.23% hits; AID 588692;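 active means mean luciferase reporter signal, scaled so untreated is 0 and the glycosylation-blocking control 100, at or above a set limit in every replicate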;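 further: luciferase carries N-glycosylation sites so blocking glycosylation raises the light; 0% = median of neutral control wells and 100% = median of 100 nM tunicamycin wells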
# CaV13 FRET inh: Primary screen for inhibitors of IQ motif and Ca2+-dependent inactivation inhibitor domain binding in CACNA1D, Förster resonance energy transfer in living cells, … | HEK cells, CFP/YFP FRET ICDI-IQ, plate reader, 10 min; percent FRET-ratio fall versus neutral wells | inhibition, % at 12.3 µM | 340,000 compounds, 0.098% hits;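 active means mean replicate inhibition of at least 30% and at least 1% of replicates passing that level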;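 further: 0% = median of the neutral control wells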
# PvdQ acylase: blocks Pseudomonas aeruginosa PvdQ acylase activity; purified PvdQ acylase, fluorescence plate reader; inhibition, % at 10 µM; 340,000 compounds, 0.063% hits; AID 488965; in the data active means inhibition above about 30%, passing the limit was not always enough;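 further: 0% = vehicle neutral wells and 100% = reference inhibitor wells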
# HSF-1 act: increases HSF-1 driven luciferase reporter signal | activation, % at 9 µM | NIH3T3-HGL HSF-1 luciferase reporter, MG132, 8 h; 100% = twice DMSO control signal | 300,000 compounds, 1.7% hits | AID 504408;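 active means mean replicate activation of at least 50% with a set share of replicates each reaching 50%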;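 further: 0% = median of the neutral control wells and 100% = twice that signal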
# T cruzi repl: T. cruzi replication inhibition. T. cruzi beta-gal in NIH3T3, luminescence, 90 h. inhibition, % (test concentration not listed). 300,000 compounds, 1.4% hits. AID 1885;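 active means mean inhibition across valid replicates above about 55%, limit read from the data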;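 further: signal also drops with host cell toxicity which is not excluded here; 0% = plate median of DMSO wells and 100% = zero luminescence signal; higher percent means less beta-gal luminescence so fewer parasites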
#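 System: mouse NIH/3T3 fibroblasts infected with β-gal-expressing T. cruzi Tulahuen C4 / Input: NIH/3T3 cells, 5,000 per well / Buffer or medium: Low-serum DMEM with 2% FBS / Probe or stimulus: 5000 reporter trypomastigotes per well / Schedule: ≥90 h infection period, 3 h prior cell attachment / Measured by: GalScreen luminescence, 60 min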
# PfHsp90 yeast 2: growth inhibition of yeast expressing Plasmodium Hsp90. AID 504621. inhibition, % at 9.4 µM. 310,000 compounds, 0.32% hits. S. cerevisiae expressing PfHsp90, BacTiter-Glo ATP, 48 h; yeast lacking PDR1 and PDR3 efflux regulators;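 active means every replicate shows inhibition above about 80%, whatever the replicate mean, limit read from the data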;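 further: 0% = DMSO neutral controls and 100% = 20 µM radicicol positive controls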
# * hit, by the source's call; nt = no result shown.
SMILES,Glyco luc inh,CaV13 FRET inh,PvdQ acylase,HSF-1 act,T cruzi repl,PfHsp90 yeast 2
Cn1ccnc1/C(=N\NC(=O)c1ccccc1)c1cccc([N+](=O)[O-])c1,8,-7,-6,4,4,nt
C/C(=N\N=C(/C)c1cccc(N)c1)c1cccc(N)c1,0,-20,nt,64*,5,nt
NNC(=O)c1nc2ccccc2s1,0,-5,nt,nt,nt,nt
Cc1cc(Cl)ccc1OCC(=O)N1CCCCC1,0,nt,-12,15,-1,-3
CC#CC#Cc1cccc(=O)o1,36*,-3,-4,12,-17,5
Nc1nonc1-n1nnc(C(=O)N/N=C/c2cccnc2)c1CSC1=NCCS1,-1,-3,-15,96*,-37,-3
COc1ccc(-c2cn3cc(C)ccc3n2)cc1Br,-11,-5,5,66*,3,3
O=C1N(Cc2cccc(Cl)c2)C[C@@H]2C[C@@H](c3c[nH]c4ccccc34)N3CCC[C@@]123,0,-5,-1,17,58*,-15
CCCCCCCCN1C(=O)[C@@H](CC(=O)N2CCCCC2)C[C@@]2(C(=O)OC)C1=C[C@H](C(C)(C)C)O[C@@H]2C,nt,-10,nt,nt,nt,nt
C=CCOC(=O)C1=C(C)Nc2nc3ccccc3n2C1c1ccncc1 (centres undefined),-2,-4,-20,62*,10,nt
O=C(CSc1nnc(Cc2ccccc2)o1)N1CCCC1,1,-7,8,-15,7,21
O=C(Nc1ncc([N+](=O)[O-])s1)c1cccc([N+](=O)[O-])c1,-14,-21,39*,35,4,25
CCN(CC)S(=O)(=O)c1ccc(NCCCn2ccnc2)c([N+](=O)[O-])c1,2,-18,-16,6,21,-1
CC(c1nc2ccccc2[nH]1)n1c(=O)c(-c2ccco2)nc2ccccc21 (centres undefined),nt,-6,nt,nt,nt,nt
COc1ccc(CN(C)CC(O)COc2ccc(-c3ccccc3)cc2)cc1OC (centres undefined),-1,-3,-3,-7,58*,-13
CC12CCC(O)CC1=CCC1C2CCC2(C)C(c3ccn[nH]3)CCC12 (centres undefined),-4,-3,-13,nt,nt,-35
CCCCCNC(=O)C1CCC(Cn2c(=S)[nH]c3ccccc3c2=O)CC1 (centres undefined),1,-7,-10,85*,41,6
Cc1cccc(-n2ncc3c(Nc4ccc(F)cc4)ncnc32)c1,-5,-6,-14,51*,6,-2
COc1ccc(C)cc1NC(=O)COC(=O)c1c(-c2ccccc2)noc1C,-3,-5,nt,nt,nt,nt
O=C(N/N=C/c1cc(Br)cs1)c1c[nH]c2ccccc12,5,-4,-2,49,-5,14
CCCCCCc1cc2cc(S(=O)(=O)c3ccc(F)cc3)c(=O)oc2cc1O,1,53*,-17,14,-3,-6
S=C(c1ccc(-c2ccccc2Cl)o1)N1CCCCC1,-6,-6,2,38,26,-10
Cc1nc([N+](=O)[O-])c(Br)n1CC(=O)c1cccc([N+](=O)[O-])c1,6,6,-4,102*,10,-7
Cc1ccc(Cn2ncc(Cl)c(Cl)c2=O)cc1,8,-15,-4,37,-6,-27
Cc1ccccc1NC(=S)NC(NC(=O)COc1ccccc1)C(Cl)(Cl)Cl (centres undefined),0,-5,-8,21,9,-11
SMILES,Glyco luc inh,CaV13 FRET inh,PvdQ acylase,HSF-1 act,T cruzi repl,PfHsp90 yeast 2
CCc1cc(=O)oc2cc(C)c(CN3CCCC3)c(O)c12,1,-5,5,8,2,nt
CC1(C(=O)NS(=O)(=O)c2ccccc2Cl)CCN1C(=O)CC1CCCC1 (centres undefined),0,-11,nt,nt,nt,nt
CCCS(=O)(=O)NC(=O)C1(C)CCCN(C(=O)c2cc(F)ccc2C)C1 (centres undefined),-1,-4,nt,nt,nt,nt
Cc1ccccc1CN1[C@@H](C)[C@H](c2ccccc2)Oc2cccc(N3CCCC(C)C3)c2S1(=O)=O (some centres undefined),nt,-5,nt,nt,nt,nt
CCOC(=O)C1CCN(Cc2ccccc2C(F)(F)F)CC1,2,-9,-10,-9,-14,-14
CCCCOC(=O)CCc1c(C)[nH]c(=O)c(C#N)c1C,2,nt,-5,-21,-5,-12
Fc1ccc(NCc2nnc(SCc3ccccc3)o2)cc1,1,4,-17,8,0,9
Cc1ccc(N/C(N)=N/c2nc3c(c(=O)[nH]2)CCCC3)c(C)c1,16,-4,2,-5,-17,5
Cc1nc(SC(C)C(=O)NCC2CCCO2)c2cc(-c3ccccc3)sc2n1 (centres undefined),-12,-14,-26,71*,7,-2
O=[N+]([O-])c1ccc2c(c1)CCCO[C@]21O[C@H](CCO)C[C@H](O)[C@H]1O,nt,-3,nt,nt,nt,nt
Oc1c(C(c2ccccc2Cl)N2CCCC2)ccc2cccnc12 (centres undefined),-9,-15,-5,-1,84*,119*
Cc1ccc(/C=C/c2ccc(N(C)C)cc2)[n+](C)c1,0,-28,-5,-6,61*,-7
CC(C)(C)c1ccc(/C=C/C(=O)c2ccc(NC3=NCCCS3)cc2)cc1,13,-15,-16,19,58*,13
COC(=O)Nc1ccc(S(=O)(=O)N2CCC(C(=O)N3CCCC(C)C3)CC2)cc1 (centres undefined),-2,-7,-6,69*,-8,8
COC1=CC(=O)OC(c2ccc(C#N)cc2)C1 (centres undefined),nt,-10,nt,nt,nt,nt
Cc1cc(NC(=O)CSc2nnc(-c3ccc(Br)o3)n2Cc2ccccc2)no1,-2,nt,-3,0,-1,14
COc1cc(CCN=Cc2cc(Cl)cc(Cl)c2O)c([N+](=O)[O-])cc1OC,2,-14,nt,nt,nt,nt
O=C(O)COc1ccc(/C=C/c2nc3ccc([N+](=O)[O-])cc3s2)cc1,-1,-11,4,-3,56*,-4
Cc1cccn2c(=O)c3cc(C(=O)NCC4CCCO4)c(=N)n(CC4CCCO4)c3nc12 (centres undefined),11,58*,-38,-14,-3,11
CCCNC(=O)C1(C)CCN(C(=O)c2cc(C(C)(C)C)nn2C)C1 (centres undefined),0,-6,nt,nt,nt,nt
CCOc1cc(/C=C2\SC(=Nc3ccccc3)N(c3ccccc3)C2=O)ccc1OCC(=O)O,1,-2,-3,26,10,9
Nc1c(-c2ccc(Cl)cc2)cnn1-c1ccccc1,-1,-4,-1,21,8,-12
O=C(CN(c1ccc(Cl)cc1)S(=O)(=O)c1ccc(Cl)c([N+](=O)[O-])c1)NCCc1ccccc1,0,12,-1,-24,74*,4
Nc1c2c(nc3ccccc13)CSCC2,-1,-4,-12,-5,55*,-14
O=C(CN1CCN(S(=O)(=O)c2ccc(Br)cc2)CC1)N/N=C/c1ccc(Br)s1,1,-5,1,7,63*,9
O=C(/C=C/c1cccc([N+](=O)[O-])c1)c1ccc([N+](=O)[O-])o1,-21,-5,-11,54*,56*,125*
CN(C)CCCNc1ccc(-c2nn(C)c(=O)c3ccccc23)cc1[N+](=O)[O-],-1,-3,-15,14,68*,20
COc1cc2ccccc2nn1,1,-38,-6,9,-11,14
